In PMC5621377 (Clinical cancer research : an official journal of the …, 2016):
“Also recorded” adds a separate entry of the source.

Test: Pharmacokinetics, plasma LC-MS/MS, non-compartmental analysis
Format: in vivo, human
Procedure, shortened: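 Oral daily dosing at 50–1,200 mg/day. On Cycle 1 Days 1 and 18/21, blood was drawn pre-dose and at 0.5, 1, 2, 4, 6, 8 and 24 h, with further trough days. Parent drug and a metabolite in plasma were measured by validated LC-MS/MS (LLOQ 1.0 ng/mL). Non-compartmental analysis was used. Dose proportionality was fitted as ln(Cmax or AUC0–24) = α + β ln(dose). T1/2,acc came from the accumulation ratio; steady state was judged from troughs.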

CN(C)C(=O)c1cc2cnc(Nc3ccc(N4CCNCC4)cn3)nc2n1C1CCCC1 [ribociclib]
mean effective half-life based on accumulation ratio (T1/2, acc) (at the RDE (600 mg/day 3-weeks-on/1-week-off), oral): 32.6 h | dose proportionality of Cmax and AUC (dose range 50–1,200 mg/day): slightly higher than dose proportional; also recorded: slightly more than proportional to dose | Tmax (human, plasma, po): 1 to 5 h | steady state reached by (trough concentrations after repeated daily dosing): ~8 days
